Results on 47 compounds are retold here after ChEMBL document CHEMBL3792377, “Synthesis and characterization of a series of chiral alkoxymethyl morpholine analogs as dopamine receptor 4 (D4R) antagonists” (Bioorg Med Chem Lett, 2016).

A word on the IC50: it is the concentration at which inhibition is half-maximal. One may read the Ki as a dissociation constant, usually derived from enzyme kinetics or from competition with a known ligand. What is called inhibition is the change of the read-out against control, counted positive when it falls.

Where only a bound is given, the exact number is not on record here.

For one data set, the target named is T1, D(4) dopamine receptor (Homo sapiens, UniProt P21917).
T1 sequence (P21917 whole entry): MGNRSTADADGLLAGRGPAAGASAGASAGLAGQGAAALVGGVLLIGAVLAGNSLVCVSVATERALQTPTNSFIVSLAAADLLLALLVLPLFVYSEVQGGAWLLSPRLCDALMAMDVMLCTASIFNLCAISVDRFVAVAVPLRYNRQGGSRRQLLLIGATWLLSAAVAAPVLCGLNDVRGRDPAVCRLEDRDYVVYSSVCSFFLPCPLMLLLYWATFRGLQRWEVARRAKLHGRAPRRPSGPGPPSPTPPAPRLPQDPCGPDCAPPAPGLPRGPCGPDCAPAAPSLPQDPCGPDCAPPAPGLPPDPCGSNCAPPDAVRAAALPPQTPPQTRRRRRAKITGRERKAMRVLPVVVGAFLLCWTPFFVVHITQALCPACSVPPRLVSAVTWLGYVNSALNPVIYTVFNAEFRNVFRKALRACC
Briefly: Displacement of [3H]-Spiperone from human recombinant dopamine D4 receptor expressed in CHOK1 cells. The format is cell-based, CHO-K1. A digest of the protocol: (§1)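 Radioligand binding at human D4 receptor using [3H]-spiperone, run as a contract assay in duplicate. IC50 and Ki were derived from concentration–response data. Single-point values are % inhibition of specific binding at 10 µM test compound.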

A further data set has as its system Plasma. Briefly: Fraction unbound in rat plasma by equilibrium dialysis method. The format is ADME, cell-free. Background: In equilibrium dialysis only unbound substance equilibrates across the membrane.
A short description of data set [1]: Fraction unbound in human plasma by equilibrium dialysis method. Format: ADME, cell-free.
The target in the next data set is D(2) dopamine receptor (Homo sapiens, UniProt P14416). The data set can be described thus: Displacement of [3H]-Spiperone from human recombinant dopamine D2S receptor expressed in CHO cells at 10 uM relative to control. Format: cell-based. Summed up: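 Off-target dopamine receptor radioligand binding (D1, D2L, D2S, D3, D5), run as a contract assay. Test compound at a single concentration of 10 µM, reported as % inhibition of specific binding, measured in duplicate.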
Sequence of D(2) dopamine receptor (P14416 whole entry): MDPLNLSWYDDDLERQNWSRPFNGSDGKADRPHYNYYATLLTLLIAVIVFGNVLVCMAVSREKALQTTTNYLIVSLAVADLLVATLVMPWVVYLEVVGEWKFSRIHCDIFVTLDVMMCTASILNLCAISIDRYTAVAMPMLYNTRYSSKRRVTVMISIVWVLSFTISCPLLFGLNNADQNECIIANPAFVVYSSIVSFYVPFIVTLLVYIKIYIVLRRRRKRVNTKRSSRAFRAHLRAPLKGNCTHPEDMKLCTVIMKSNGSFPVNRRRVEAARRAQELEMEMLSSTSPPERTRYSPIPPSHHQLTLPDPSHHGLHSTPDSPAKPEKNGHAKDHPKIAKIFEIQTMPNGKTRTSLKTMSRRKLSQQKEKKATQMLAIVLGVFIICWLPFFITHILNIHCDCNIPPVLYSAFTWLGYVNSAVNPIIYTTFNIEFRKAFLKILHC

The target in data set [2] is T2, D(4) dopamine receptor (Homo sapiens) (UniProt P21917).
T2 sequence (whole entry): T1 sequence (P21917 whole entry)
The data set can be described thus: Displacement of [3H]-Spiperone from human recombinant dopamine D4 receptor expressed in CHOK1 cells at 10 uM relative to control. Format: cell-based. Particulars: CHO-K1. A digest of the protocol:
as §1

In the case of `Clc1ccc(CN2CCO[C@H](COc3ccccc3)C2)cc1Cl`, the IC50 on D(4) dopamine receptor amounted to 97 nM. In addition, the Ki on D(4) dopamine receptor was determined as 27 nM. For the same compound, the values for the Fu (with Plasma; in data set [1]) were 0.006 and 0.002, respectively.

Turning to `Fc1ccc(CN2CCO[C@H](COc3ccccc3)C2)cc1F`, on D(4) dopamine receptor, the IC50 was found to be 530 nM and the Ki came out at 150 nM.

With `COc1cc(CN2CCO[C@H](COc3ccccc3)C2)ccc1F`, on D(4) dopamine receptor, the IC50 came to 42 nM and the Ki was determined as 11.6 nM.

As for `COc1ccc(OC[C@@H]2CN(Cc3ccc(Cl)cc3)CCO2)cc1`, at D(4) dopamine receptor, the IC50 was 150 nM and the Ki turned out to be 42 nM.

On to `COc1cccc(OC[C@@H]2CN(Cc3ccc(Cl)cc3)CCO2)c1`, for which, at D(4) dopamine receptor, the IC50 was 130 nM and the Ki stood at 36 nM.

Regarding `c1ccc(OC[C@@H]2CN(Cc3cn4ccccc4n3)CCO2)cc1`, on D(4) dopamine receptor, the IC50 amounted to 590 nM and the Ki is 160 nM. In the data set on Plasma, this compound gave a Fu of 0.215. Further, the Fu in data set [1] is recorded as 0.057.

Consider `Cc1ccc(CN2CCO[C@H](COc3ccccc3)C2)cc1C`, for which, at D(4) dopamine receptor, the IC50 is 45 nM and the Ki came out at 12.3 nM. On D(2) dopamine receptor, the inhibition was below 50%.

As to `COc1ccc(CN2CCO[C@H](COc3ccccn3)C2)cc1`, the inhibition in data set [2] amounted to 57%.

With `c1ccc(OC[C@@H]2CN(Cc3cccc4cc[nH]c34)CCO2)cc1`, at D(4) dopamine receptor, the IC50 stood at 130 nM and the Ki is 37 nM.

For `COc1ccc(CN2CCO[C@H](COc3ccccc3)C2)cc1Cl`, the half-maximal inhibitory concentration (IC50) at D(4) dopamine receptor was 38 nM. For the same compound, the Ki on D(4) dopamine receptor came to 10.4 nM. Moreover, the Fu is listed as 0.019 in the data set on Plasma and 0.01 in data set [1]. For the same compound, the inhibition on D(2) dopamine receptor was below 50%.

In the case of `Fc1cc(CN2CCO[C@H](COc3ccccc3)C2)ccc1Cl`, at D(4) dopamine receptor, the IC50 came to 69 nM and the inhibition constant (Ki) stood at 19.1 nM. The compound further had a Fu in the data set on Plasma of 0.012. The same compound had a Fu in data set [1] of 0.006.

Regarding `Fc1cccc(OC[C@@H]2CN(Cc3ccc(Cl)cc3)CCO2)n1`, at D(4) dopamine receptor, the concentration for half-maximal inhibition (IC50) amounted to 460 nM and the inhibition constant Ki is 130 nM.

For `COc1cc(CN2CCO[C@H](COc3ccccn3)C2)ccc1Cl`, in data set [2], the inhibition came to 34%.

Take `c1ccc(OC[C@@H]2CN(Cc3ccc4ccccc4n3)CCO2)cc1`: on D(4) dopamine receptor, the IC50 stood at 1110 nM and the inhibitory constant (Ki) was found to be 310 nM.

In the case of `COc1cc(CN2CCO[C@H](COc3cccc(F)c3)C2)ccc1Cl`, on D(4) dopamine receptor, the 50% inhibitory concentration (IC50) worked out at 37 nM and the Ki amounted to 10.1 nM. The compound also displayed a Fu in the data set with Plasma of 0.014. This compound had a Fu in data set [1] of 0.011. In addition, the inhibition on D(2) dopamine receptor was below 50%.

With `COc1ccc2[nH]cc(CN3CCO[C@H](COc4ccccc4)C3)c2c1`, at D(4) dopamine receptor, the IC50 came out at 460 nM and the Ki turned out to be 130 nM.

Consider `Clc1ccc(CN2CCO[C@H](COc3ccccn3)C2)cc1`, for which, at D(4) dopamine receptor, the IC50 was found to be 2630 nM and the Ki was found to be 730 nM.

In the case of `COc1cc(CN2CCO[C@H](COc3cccc(C#N)c3)C2)ccc1Cl`, at D(4) dopamine receptor, the IC50 is 100 nM and the Ki is 28 nM.

Turning to `COc1cc(CN2CCO[C@H](COc3cccc(F)n3)C2)ccc1Cl`, the inhibition in data set [2] was -3%.

For the compound `Clc1ccc2[nH]cc(CN3CCO[C@H](COc4ccccc4)C3)c2c1`, on D(4) dopamine receptor, the IC50 is 130 nM and the inhibition constant (Ki) was 37 nM.

In the case of `Fc1ccc(CN2CCO[C@H](COc3ccccc3)C2)cc1C(F)(F)F`, at D(4) dopamine receptor, the IC50 amounted to 320 nM and the inhibitory constant (Ki) is 89 nM.

As to `FC(F)(F)Oc1ccc(CN2CCO[C@H](COc3ccccc3)C2)cc1`, on D(4) dopamine receptor, the IC50 is 180 nM and the Ki is 51 nM.

Regarding `COc1ccc(CN2CCO[C@H](COc3ncccn3)C2)cc1`, in data set [2], the inhibition turned out to be 8%.

For `c1ccc(OC[C@@H]2CN(Cc3n[nH]c4ccccc34)CCO2)cc1`, on D(4) dopamine receptor, the IC50 came out at 65 nM and the Ki was 18.1 nM. Besides, the inhibition at D(2) dopamine receptor is below 50%.

As for `Clc1ccc(CN2CCO[C@H](COc3cncnc3)C2)cc1`, the inhibition in data set [2] amounted to 76%.

For `COc1ccc(CN2CCO[C@H](COc3ccccn3)C2)cc1Cl`, the inhibition in data set [2] was 37%.

For the compound `COc1ccc(CN2CCO[C@H](COc3ccccc3)C2)cc1OC`, at D(4) dopamine receptor, the IC50 came to 150 nM and the Ki came out at 43 nM.

`COc1ccc(CN2CCO[C@H](COc3cccnc3)C2)cc1`: on D(4) dopamine receptor, the IC50 was 210 nM and the Ki is 59 nM.

For `COc1ccc(CN2CCO[C@@H](COc3ccccc3)C2)cc1Cl`, the inhibition in data set [2] worked out at 35%.

On to `Clc1ccc(CN2CCO[C@H](COc3cccnc3)C2)cc1`, for which, at D(4) dopamine receptor, the IC50 was 103 nM and the Ki was found to be 47 nM.

Turning to `Fc1cccc2[nH]cc(CN3CCO[C@H](COc4ccccc4)C3)c12`, at D(4) dopamine receptor, the half-inhibitory concentration (IC50) is 3830 nM and the Ki worked out at 1060 nM.

Regarding `COc1ccc(CN2CCO[C@H](COc3cccc(F)c3)C2)cc1Cl`, the IC50 on D(4) dopamine receptor came out at 39 nM. Besides, the Ki on D(4) dopamine receptor was 10.8 nM. The Fu turned out to be 0.013 with Plasma and 0.006 in data set [1]. Besides, the inhibition on D(2) dopamine receptor is below 50%.

In the case of `Fc1cc(CN2CCO[C@H](COc3ccccc3)C2)ccc1C(F)(F)F`, the IC50 at D(4) dopamine receptor worked out at 58 nM. The inhibitory constant (Ki) on D(4) dopamine receptor worked out at 16.2 nM. The Fu in the data set with Plasma was determined as 0.007; in data set [1], 0.002.

As to `FC1(F)Oc2ccc(CN3CCO[C@H](COc4ccccc4)C3)cc2O1`, at D(4) dopamine receptor, the IC50 came to 260 nM and the Ki came to 72 nM.

Consider `Fc1ccc(CN2CCO[C@H](COc3ccccc3)C2)cc1Cl`, for which, at D(4) dopamine receptor, the IC50 worked out at 62 nM and the Ki is 170 nM.

On to `COc1ccc(CN2CCO[C@H](COc3cccc(F)c3)C2)cc1`, for which, at D(4) dopamine receptor, the IC50 came to 92 nM and the Ki amounted to 26 nM.

Regarding `CSc1ccc(CN2CCO[C@H](COc3ccccc3)C2)cc1`, at D(4) dopamine receptor, the IC50 came to 58 nM and the Ki turned out to be 16.1 nM.

Consider `COc1ccc(CN2CCO[C@H](COc3cccc(F)n3)C2)cc1Cl`, for which, at D(4) dopamine receptor, the IC50 was 260 nM and the Ki is 73 nM.

In the case of `Clc1ccc(CN2CCO[C@H](COc3cccc(Cl)n3)C2)cc1`, at D(4) dopamine receptor, the IC50 was 100 nM and the Ki came to 29 nM. The compound further gave a Fu in the data set on Plasma of 0.008. The Fu in data set [1] came out at 0.004.

On to `COc1ccc(CN2CCO[C@H](COc3ccccc3)C2)cc1`, for which, on D(4) dopamine receptor, the IC50 was found to be 160 nM and the Ki turned out to be 44 nM.

In the case of `Fc1ccc2c(CN3CCO[C@H](COc4cccc(F)n4)C3)c[nH]c2c1`, the IC50 at D(4) dopamine receptor turned out to be 76 nM. Besides, the Ki at D(4) dopamine receptor stood at 21 nM. Also, the Fu in the data set with Plasma was 0.015; in data set [1], 0.009. At D(2) dopamine receptor, the inhibition is below 50%.

As for `c1ccc(OC[C@@H]2CN(Cc3ccc4ccccc4c3)CCO2)cc1`, at D(4) dopamine receptor, the 50% inhibitory concentration (IC50) is 64 nM and the Ki came out at 17.8 nM.

In the case of `COc1ccc(CN2CCO[C@H](COc3cncnc3)C2)cc1`, in data set [2], the inhibition was -4%.

Consider `COc1ccc(CN2CCO[C@H](COc3ccc(OC)cc3)C2)cc1`, for which, at D(4) dopamine receptor, the IC50 was determined as 380 nM and the Ki came to 110 nM.

As to `Clc1ccc(CN2CCO[C@H](COc3ncccn3)C2)cc1`, the inhibition in data set [2] was found to be 31%.

In the case of `COc1ccc(CN2CCO[C@H](COc3cccc(C#N)c3)C2)cc1Cl`, on D(4) dopamine receptor, the IC50 came out at 130 nM and the Ki was 36 nM.

Take `c1ccc(OC[C@@H]2CN(Cc3ncn4ccccc34)CCO2)cc1`: on D(4) dopamine receptor, the IC50 worked out at 130 nM and the Ki turned out to be 35 nM. Also, at D(2) dopamine receptor, the inhibition was below 50%.
